Test results from ChEMBL document CHEMBL1125279, “Neurochemistry of aging. 2. Design, synthesis, and biological evaluation of halomethyl analogues of choline with high affinity choline transport inhibitory activity” (J Med Chem, 1991).
pIC50: −log10 of the molar value.

What was measured:
Type in all cases: functional
Rattus norvegicus = organism: Rattus norvegicus; experiment: Concentration required to inhibit 50% of the transport of [3H]choline into synaptosomes, using rat hippocampal synaptosomes.; details: Hippocampus
Summary of the method: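 Rat hippocampus dissected on ice, homogenized in 0.32 M sucrose; P2 pellet (12000g, 20 min) resuspended in sucrose. Synaptosomes incubated with [3H]choline and increasing inhibitor concentrations, 8 min at 30 °C; filtered, washed three times, lysed in water, tritium counted. High-affinity uptake = standard-medium minus sodium-free accumulation, per mg protein (Lowry); IC50 from percent inhibition.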

Cavia porcellus [1] = organism: Cavia porcellus; experiment: Relative potency with respect to choline in isolated guinea pig ileum preparations.
Cavia porcellus [2] = organism: Cavia porcellus; experiment: Relative potency with respect to acetylcholine in isolated guinea pig ileum preparations.
Summary of the method: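 Guinea pig ileum segment in Tyrode's solution (NaCl 137 mM, KCl 2.68 mM, MgCl2 1.05 mM, CaCl2 1.80 mM, NaH2PO4 0.42 mM, NaHCO3 11.90 mM, glucose 5.55 mM), contents flushed. Contractions to 3–7 concentrations recorded by polygraph and compared against concentration responses to acetylcholine and choline.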

| pIC50 (Rattus norvegicus) | Compound | Relative potency (Cavia porcellus [1]) | Relative potency (Cavia porcellus [2]) |
| --- | --- | --- | --- |
| 4.25 | CC(O)C[N+](C)(C)CBr.[Br-] (stereo unspecified) | 0.04 |  |
| 4.11 | C[N+]1(C)CCOC1.[Br-] | 4.25 |  |
| 6.06 | C[N+](C)(CBr)CCO.[Br-] | 0.14 |  |
| 6.04 | C[N+](C)(CCl)CCO.[I-] | 0.13 |  |
| 3.89 | CC(O)C[N+](C)(C)CCl.[I-] (stereo unspecified) | 0.05 |  |
| 6.31 | C[N+](C)(CI)CCO.[I-] | 0.33 |  |
| 4.30 | CC(O)C[N+](C)(C)CI.[I-] (stereo unspecified) | 0.1 |  |

The remaining lines, values behind:

| Compound | pIC50 (Rattus norvegicus) | Relative potency (Cavia porcellus [1]) | Relative potency (Cavia porcellus [2]) |
| --- | --- | --- | --- |
| CC1C[N+](C)(C)CO1.[Br-] (stereo unspecified) | 3.70 | 2 |  |
| CC(=O)OCC[N+](C)(C)CI.[I-] |  |  | 0.11 |
| CC(=O)OCC[N+](C)(C)CBr.[Br-] |  |  | 0.05 |
| CC(=O)OC(C)C[N+](C)(C)CI.[I-] (stereo unspecified) |  |  | 0.02 |
| CC(=O)OCC[N+](C)(C)CCl.[I-] |  |  | 0.09 |
| CC(=O)OCC[N+](C)(C)C.[I-] [ACETYLCHOLINE IODIDE] |  |  | 1 |
